{"source": "ChEMBL document CHEMBL1141109", "about": "“Synthesis of an estrogen receptor beta-selective radioligand: 5-[18F]fluoro-(2R,3S)-2,3-bis(4-hydroxyphenyl)pentanenitrile and comparison of in vivo distribution with 16alpha-[18F]fluoro-17beta-estradiol” (J Med Chem, 2005)", "key": {"Mus musculus [1]": {"organism": "Mus musculus", "assay": "Serum estradiol level in nonestrus mouse BALB/c cell line; (n=3)"}, "Mus musculus [2]": {"organism": "Mus musculus", "assay": "Serum estradiol level in estrus estrogen receptor beta mouse; (n=3)", "assay_type": "functional, organism-based", "how_it_was_run": "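Serum was collected and sent to an outside laboratory for radioimmunoassay using reagents intended for human serum. […] Results are in pg/mL as mean ± SD, with three samples per mouse.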"}}, "data": [{"smiles": "C[C@]12CC[C@@H]3c4ccc(O)cc4CC[C@H]3[C@@H]1CC[C@@H]2O", "values": [{"measurement": "Level", "setting": "Mus musculus [1]", "result": 28.7, "unit": "pg/mL"}, {"measurement": "Level", "setting": "Mus musculus [2]", "result": 43.8, "unit": "pg/mL"}]}]}
